Series [1] in a line: Growth inhibition of human HEK293 cells at 10 uM after 24 hrs by MTT assay relative to control. Type of series: cell-based. The note with it: read-out: GI. The essentials: (§1)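 Exponentially growing cells in RPMI-1640 with 10% heat-inactivated FBS, 37 °C, 5% CO2. Treated 24 h at the single stated concentration. MTT (5 mg/mL in PBS) added for 2 h at 37 °C, then DMSO. Percent proliferation inhibition was calculated versus control. Independent experiments in duplicate, values averaged from two determinations.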

Series [2] relates to COLO 205. Kind of series: Growth inhibition of human COLO205 cells at 1 uM after 24 hrs by MTT assay relative to control. Type of series: functional. The note with it: COLO 205, 24 h, read-out: GI. The essentials: as §1
Series [3] deals with K562. Nature of the series: Growth inhibition of human K562 cells at 1 uM after 24 hrs by MTT assay relative to control. Conditions: K562, 24 h, read-out: GI. It counts as functional. The essentials:
as §1

The test system of series [4] is K562. Kind of series: Growth inhibition of human K562 cells at 10 uM after 24 hrs by MTT assay relative to control. Type of series: functional. Conditions: K562, 24 h, read-out: GI. The essentials: as §1
(In general: Formazan colour is commonly taken as a measure of viable cells.)

The nature of series [5]: Growth inhibition of human HEK293 cells at 1 uM after 24 hrs by MTT assay relative to control. Conditions: read-out: GI. It counts as cell-based. The essentials:
as §1

Series [6] concerns K562. Nature of the series: Cytotoxicity against human K562 cells after 24 hrs by MTT assay. Type of series: functional, cell-based. The note with it: K562, 24 h. The essentials:
(§2)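 Cells from NCCS Pune, grown in RPMI-1640 with 10% heat-inactivated FBS, penicillin/streptomycin and glutamine at 37 °C, 5% CO2. Cells were washed with PBS and exposed for 24 h, first at 1, 10 and 100, then at 2–64. MTT (5 mg/mL in PBS) added for 2 h, then DMSO. IC50 read graphically from concentration vs % inhibition plot. Each point is the average of two determinations.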

The subject of series [7] is COLO 205. Nature of the series: Growth inhibition of human COLO205 cells at 10 uM after 24 hrs by MTT assay relative to control. Conditions: COLO 205, 24 h, read-out: GI. Type of series: functional. The essentials:
as §1

The test system of series [8] is COLO 205. Nature of the series: Cytotoxicity against human COLO205 cells after 24 hrs by MTT assay. Type of series: functional, cell-based. The note with it: COLO 205, 24 h. The essentials:
as §2

Series [9] can be described thus: Lipophilicity, log P of the compound. It counts as physicochemical. The note with it: octanol/water.

The term IC50 denotes the midpoint of a concentration-inhibition curve. `CCOP(=O)(OCC)C(Nc1ccccc1)c1ccc(-c2ccncc2)cc1` (configuration not stated): the inhibition at 24 h, 10 µM in series [1] turned out to be 0%. Also, the values for the inhibition of growth at 1 µM in the series with COLO 205 [2] and in the series on K562 [3] were 18.1% and 0%, respectively. Further, the inhibition of growth at 10 µM with K562 [4] stood at 0%; in the series on COLO 205 [7], 31%. Moreover, the inhibition at 24 h, 1 µM in series [5] is 0%. In addition, the IC50 is over 100 µM in the series on K562 [6] and 18 µM in the series on COLO 205 [8].
Consider `CCOP(=O)(OCC)C(Nc1ccc(F)c(Cl)c1)c1ccc(-c2ccncc2)cc1` (configuration not stated), for which the inhibition at 24 h, 10 µM in [1] was 1.2%. Besides, the inhibition of growth at 1 µM with COLO 205 [2] was determined as 44.5%; with K562 [3], 26%. The inhibition of growth at 10 µM in the series with K562 [4] came out at 26.2%; with COLO 205 [7], 47%. Besides, in series [5], the inhibition at 24 h, 1 µM was 0.2%. The figures for the IC50 with K562 [6] and in the series on COLO 205 [8] were 22 µM and 10 µM, respectively.
In general, logP refers to the decadic logarithm of the partition coefficient of the neutral form, usually between octanol and water. Higher therefore signals a more lipophilic compound. In the case of `CCOP(=O)(OCC)C(Nc1cccc(Br)c1)c1ccc(-c2ccncc2)cc1` (configuration not stated), in series [1], the inhibition at 24 h, 10 µM is 2.3%. Besides, the inhibition of growth at 1 µM in the series on COLO 205 [2] amounted to 31.3%; in the series with K562 [3], 41.7%. For the same molecule, the inhibition of growth at 10 µM in the series with K562 [4] was 53.8%; in the series with COLO 205 [7], 71.6%. Further, the logP in series [9] amounted to 5.72. In [5], the inhibition at 24 h, 1 µM was determined as 1%. Besides, the IC50 stood at 10 µM in the series on K562 [6] and 5 µM with COLO 205 [8].
For `CCOP(=O)(OCC)C(Nc1ccc(Cl)c([N+](=O)[O-])c1)c1ccc(-c2ccncc2)cc1` (configuration not stated), the inhibition at 24 h, 10 µM in [1] is 3.4%. For the same molecule, the inhibition of growth at 1 µM came to 35% in the series with COLO 205 [2] and 14.3% with K562 [3]. For the same molecule, the inhibition of growth at 10 µM stood at 24.9% with K562 [4] and 45.1% in the series with COLO 205 [7]. Moreover, the inhibition at 24 h, 1 µM in [5] was determined as 1.2%. Besides, the IC50 in the series with K562 [6] was found to be 19 µM; with COLO 205 [8] it was 12 µM.
Turning to `CCOP(=O)(OCC)C(Nc1cccc([N+](=O)[O-])c1)c1ccc(-c2ccncc2)cc1` (configuration not stated), the inhibition at 24 h, 10 µM in series [1] amounted to 1.2%. The inhibition of growth at 1 µM with COLO 205 [2] was found to be 39.5%; in the series on K562 [3], 0%. Further, the inhibition of growth at 10 µM in the series on K562 [4] is 25.8%; with COLO 205 [7] it was 41.1%. Moreover, in series [5], the inhibition at 24 h, 1 µM was found to be 0%. The IC50 in the series with K562 [6] was 20 µM; in the series with COLO 205 [8], 14 µM.
In the case of `CCOP(=O)(OCC)C(Nc1ccncc1)c1ccc(-c2ccncc2)cc1` (configuration not stated), the inhibition at 24 h, 10 µM in series [1] was 1.9%. Moreover, the figures for the inhibition of growth at 1 µM in the series with COLO 205 [2] and with K562 [3] were 14% and 0%, respectively. For the same molecule, the inhibition of growth at 10 µM with K562 [4] is 15.7%; in the series with COLO 205 [7], 53.4%. Also, the inhibition at 24 h, 1 µM in series [5] was 0.5%. The IC50 is 32 µM in the series with K562 [6] and 10 µM in the series on COLO 205 [8].
Turning to `CCOP(=O)(OCC)C(NCc1cccnc1)c1ccc(-c2ccncc2)cc1` (configuration not stated), the inhibition at 24 h, 10 µM in series [1] turned out to be 3.6%. The results for the inhibition of growth at 1 µM with COLO 205 [2] and with K562 [3] were 27.6% and 26%, respectively. For the same molecule, the values for the inhibition of growth at 10 µM in the series on K562 [4] and in the series on COLO 205 [7] were 48.4% and 60.1%, respectively. In series [9], the logP was 4.55. In series [5], the inhibition at 24 h, 1 µM came out at 3.1%. Further, the IC50 worked out at 10 µM in the series with K562 [6] and 8 µM in the series on COLO 205 [8].
For `CCOP(=O)(OCC)C(Nc1nccs1)c1ccc(-c2ccncc2)cc1` (configuration not stated), the inhibition at 24 h, 10 µM in series [1] was found to be 2.5%. Also, the inhibition of growth at 1 µM turned out to be 37.1% in the series on COLO 205 [2] and 0% in the series on K562 [3]. The inhibition of growth at 10 µM in the series with K562 [4] came to 24%; in the series on COLO 205 [7], 47.9%. Further, in series [5], the inhibition at 24 h, 1 µM was 1%. For the same molecule, the values for the IC50 in the series with K562 [6] and with COLO 205 [8] were 24 µM and 10 µM, respectively.
In the case of `CCOP(=O)(OCC)C(Nc1nc2ccccc2s1)c1ccc(-c2ccncc2)cc1` (configuration not stated), the inhibition at 24 h, 10 µM in [1] was determined as 2.5%. Besides, the values for the inhibition of growth at 1 µM with COLO 205 [2] and in the series with K562 [3] were 36.6% and 0%, respectively. In addition, the inhibition of growth at 10 µM in the series with K562 [4] worked out at 15.7%; with COLO 205 [7] it was 41%. In addition, the inhibition at 24 h, 1 µM in series [5] was 2.5%. In addition, the IC50 was found to be 35 µM in the series with K562 [6] and 15 µM in the series with COLO 205 [8].
`CCOP(=O)(OCC)C(Nc1nc2ccc([N+](=O)[O-])cc2s1)c1ccc(-c2ccncc2)cc1` (configuration not stated): the inhibition at 24 h, 10 µM in [1] amounted to 0.3%. Also, the inhibition of growth at 1 µM with COLO 205 [2] stood at 34.4%; with K562 [3] it was 0.9%. Also, the inhibition of growth at 10 µM in the series on K562 [4] amounted to 18.9%; in the series with COLO 205 [7], 48.1%. The inhibition at 24 h, 1 µM in series [5] amounted to 0%. Also, the IC50 in the series on K562 [6] came to 31 µM; with COLO 205 [8], 10 µM.

These data come from ChEMBL document CHEMBL1926522, “PEG-SO(3)H catalyzed synthesis and cytotoxicity of α-aminophosphonates” (Eur J Med Chem, 2012).
